Among the data in ChEMBL document CHEMBL1821659, “N-Benzyl-3-sulfonamidopyrrolidines are a New Class of Bacterial DNA Gyrase Inhibitors” (ACS Med Chem Lett, 2011) are MIC, IC50 and Activity values, retold here.

Molecules are shown by their SMILES. In brackets after ≈: the same amount, converted by molar mass. Activity calls are given as the source filed them. The calls are words filed in the database; no cut-off is given here.

One may read the MIC as the least concentration at which growth counts as inhibited. In general, IC50 refers to the concentration needed to halve the response being measured.

In test [1] the test system is Escherichia coli. In words: Antimicrobial activity against Escherichia coli BW25113 after 14 hrs by microdilution method in presence of efflux pump inhibitor 60 uM MC-207,110. In kind it is functional. The note with it: BW25113, 14 h. For orientation: Broth dilution looks for growth in wells or tubes with falling amounts of substance.
The test system of test [2] is Pseudomonas aeruginosa. In words: Antimicrobial activity against Pseudomonas aeruginosa K after 16 hrs by microdilution method in presence of efflux pump inhibitor 60 uM MC-207,110. Type of test: functional.
For test [3], the system named is Salmonella enterica. In words: Antimicrobial activity against Salmonella enterica ATCC 19585 after 14 hrs by microdilution method in presence of efflux pump inhibitor 60 uM MC-207,110. In kind it is functional. The note with it: ATCC 19585, 14 h.
Test [4] concerns Streptococcus pneumoniae. In words: Antimicrobial activity against Streptococcus pneumoniae ATCC 10813 after 24 hrs by microdilution method. In kind it is functional. The note with it: ATCC 10813, 24 h.
Test [5] concerns Escherichia coli. Briefly: Antimicrobial activity against Escherichia coli BW25113 delta tolC after 14 hrs by macrodilution method. In kind it is functional. The method in brief: (§1)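 MIC determined in the E. coli BW25113 ΔtolC drug-pump knockout, which lacks a functional AcrAB-TolC multidrug efflux pump. The pump inhibitor was applied only to the wild-type strains.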
Test [6] concerns Escherichia coli. Briefly: Antimicrobial activity against Escherichia coli BW25113 after 14 hrs by macrodilution method in presence of efflux pump inhibitor 60 uM MC-207,110. In kind it is functional. To be noted: BW25113, 14 h. The method in brief: (§2)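 Run on wild-type strains, with 60 μM of the efflux pump inhibitor MC-207,110 added to potentiate compound activity.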
In test [7] the test system is Pseudomonas aeruginosa. Briefly: Antimicrobial activity against Pseudomonas aeruginosa K after 16 hrs by macrodilution method in presence of efflux pump inhibitor 60 uM MC-207,110. In kind it is functional. In a few lines:
as §2

For test [8], the system named is Salmonella enterica. In words: Antimicrobial activity against Salmonella enterica ATCC 19585 after 14 hrs by macrodilution method in presence of efflux pump inhibitor 60 uM MC-207,110. In kind it is functional. The note with it: ATCC 19585, 14 h. In a few lines: as §2
In test [9] the test system is Staphylococcus aureus. In words: Antimicrobial activity against Staphylococcus aureus FRI 100 after 14 hrs by macrodilution method. Type of test: functional. The note with it: FRI 100, 14 h.
In test [10] the test system is Streptococcus pneumoniae. Briefly: Antimicrobial activity against Streptococcus pneumoniae ATCC 10813 after 24 hrs by macrodilution method. In kind it is functional. To be noted: ATCC 10813, 24 h.
Test [11] deals with Enterococcus faecalis. In words: Antimicrobial activity against Enterococcus faecalis 1131 after 14 hrs by macrodilution method. Type of test: functional. To be noted: Enterococcus faecalis, 1131, 14 h.
The nature of test [12]: Inhibition of Escherichia coli DNA gyrase assessed as DNA supercoiling using pUC19 as substrate after 30 mins by agarose gel electrophoresis. The method in brief:
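Gel-based supercoiling assay on pUC19. Supercoiled, linear and relaxed pUC19 were run as marker lanes. Test compounds were applied at a range of μM concentrations.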

Test [13] deals with Escherichia coli. In words: Antimicrobial activity against Escherichia coli BW25113 delta tolC after 14 hrs by microdilution method. Type of test: functional. The method in brief: as §1
Test [14] concerns Staphylococcus aureus. In words: Antimicrobial activity against Staphylococcus aureus FRI 100 in presence of reserpine after 14 hrs. Type of test: functional, organism-based.
Test [15] concerns Enterococcus faecalis. In words: Antimicrobial activity against Enterococcus faecalis 1131 after 14 hrs. Type of test: functional, organism-based.
For test [16], the system named is Enterococcus faecalis. In words: Antimicrobial activity against Enterococcus faecalis 1131 in presence of reserpine after 14 hrs. Type of test: functional, organism-based.
Test [17] has as its system Nucleic Acid. In words: Induction of DNA damage at Escherichia coli supercoiled pUC19 bound to DNA gyrase assessed as dsDNA breaks in the absence of ATP at =<3.3 mM after 1 hrs by agarose gel electrophoresis. Type of test: nucleic-acid assay.

Turning to `Cc1ccc(F)cc1S(=O)(=O)N[C@@H]1CCN(Cc2ccc(OC(C)C)cc2)C1`, the minimal inhibitory concentration (MIC) came to 40 µM in test [1]; 80 µM in [2]; 80 µM in test [3]; 160 µM (≈ 65 µg/mL) in [4]; 10 µM (≈ 4.07 µg/mL) in test [5]; 40 µM in test [6]. The MIC in test [7] was 80 µM; in [8] it was 80 µM; in test [9] it was > 160 µM; in [10], 160 µM (≈ 65 µg/mL); in test [11], > 160 µM. In addition, in test [12], the IC50 worked out at 3.3 µM.

For `Cc1ccc(F)cc1S(=O)(=O)N[C@H]1CCN(Cc2ccc(OC(C)C)cc2)C1`, the MIC in test [13] and in test [5] was 140 µM (≈ 56.9 µg/mL) each time. Besides, in test [12], the IC50 stood at 40.8 µM.

`Cc1ccc(F)cc1S(=O)(=O)NC1CCN(Cc2ccc(OC(C)C)cc2)C1` (stereo not drawn): the outcome in test [14], in test [15], in [16] and in [17] was inactive.

`Cc1ccc(F)cc1S(=O)(=O)NC1CCN(Cc2ccc(CC(C)C)cc2)C1` (stereo not drawn) [GYRAMIDE B]: the MIC in [1] came out at 40 µM; in [2] it was 40 µM; in test [3], 20 µM; in [5], 5 µM (≈ 2.02 µg/mL); in [6] it was 40 µM; in test [7] it was 40 µM. Besides, the MIC in test [8] was 20 µM; in test [9], 80 µM (≈ 32.4 µg/mL); in [10], 20 µM (≈ 8.09 µg/mL); in test [11] it was > 160 µM. The outcome in [14], in [15] and in test [16] was inactive. In test [12], the IC50 came to 0.7 µM.

On to `Cc1ccc(F)cc1S(=O)(=O)NC1CCN(Cc2ccc(-c3ccccc3)cc2)C1` (stereo not drawn) [GYRAMIDE C], for which the MIC amounted to 2.5 µM (≈ 1.06 µg/mL) in [13]; 20 µM in [1]; 20 µM in test [2]; 10 µM in [3]; 2.5 µM (≈ 1.06 µg/mL) in [5]; 20 µM in test [6]. In addition, the MIC was 20 µM in test [7]; 10 µM in [8]; 20 µM (≈ 8.49 µg/mL) in test [9]; 10 µM (≈ 4.25 µg/mL) in test [10]; > 160 µM in test [11]. The result in [14], in test [15] and in test [16] was inactive. The IC50 in test [12] stood at 1.1 µM.
